Source: PubChem (several laboratories)
TAG inh = reduces triacylglycerol accumulation in H9c2 cells | Nile Red lipid (TAG) fluorescence; cells loaded with 200 µM oleic acid | inhibition, % at 12.5 µM | 230,000 tested, 0.66% active | AID 651582;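 active = pattern-corrected inhibition of lipid staining of at least 50% with the nuclear-stain viability signal not falling by more than 50%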;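 also: 0% = DMSO wells and 100% = triacsin C control wells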
Vif imaging = HIV Vif inhibition; HEK293T cells, Vif self-association by quenched fluorescence, imaging, 24 h; inhibition, % at 7.49 µM; 340,000 tested, 0.35% active; in the data active = inhibition above about 50%, passing the limit was not always enough; inconclusive = no clear call, values can overlap the other calls; inactive = below about 31%
Bfl-1 A1 inh = inhibitors of the anti-apoptotic protein A1, read as caspase activation; MEF A1-2A-BIM cells, Caspase-Glo 3/7 luminescence, 3 h; percent of clofoctol response, vehicle zero; caspase activation, % (test concentration not listed); 330,000 tested, 0.066% active; AID 2462;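 active = over half of replicate activation scores above 10%, or exactly half above 10 with the replicate mean above 10; inconclusive = replicate mean below 10 yet half the replicates above 10; inactive = over half of replicates below 10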
SR-BI uptake up = SR-BI HDL lipid transfer activation. 320,000 tested, 0.096% active. activation, % at 12.5 µM. CHO ldlA[mSR-BI] cells, DiI-HDL uptake fluorescence, 3 h; 100 = double the neutral-control signal. AID 504775;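 active = mean replicate activation of at least 60% and every replicate at or above 60%; inconclusive = mean or all-replicate condition met, but not both; inactive = mean below 60% and not all replicates reaching 60%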;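 also: 0% = median plate neutral-control signal and 100% = twice that signal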
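Material: SR-BI-overexpressing, LDLR-lacking CHO cells; schedule: compound exposure 3 h, 37 °C; reagent: DiI-labelled HDL at 10 µg/mL final; technique: bottom-read fluorescence, 550/595 nm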
SR-BI HDL uptake = mouse SR-BI HDL lipid transfer inhibition | Q61009 | ldlA[mSR-BI] CHO cells, DiI-HDL uptake fluorescence, 3 h | inhibition, % at 12.5 µM | 320,000 tested, 0.96% active | AID 488896;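 active = mean replicate inhibition of at least 70% and a set share of replicates each scoring 70 or more; inconclusive = meets just one of the two criteria; inactive = fails both criteria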;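 also: 0% = median of neutral control wells and 100% = median of positive control wells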
Target sequence (Q61009 whole entry, looked up): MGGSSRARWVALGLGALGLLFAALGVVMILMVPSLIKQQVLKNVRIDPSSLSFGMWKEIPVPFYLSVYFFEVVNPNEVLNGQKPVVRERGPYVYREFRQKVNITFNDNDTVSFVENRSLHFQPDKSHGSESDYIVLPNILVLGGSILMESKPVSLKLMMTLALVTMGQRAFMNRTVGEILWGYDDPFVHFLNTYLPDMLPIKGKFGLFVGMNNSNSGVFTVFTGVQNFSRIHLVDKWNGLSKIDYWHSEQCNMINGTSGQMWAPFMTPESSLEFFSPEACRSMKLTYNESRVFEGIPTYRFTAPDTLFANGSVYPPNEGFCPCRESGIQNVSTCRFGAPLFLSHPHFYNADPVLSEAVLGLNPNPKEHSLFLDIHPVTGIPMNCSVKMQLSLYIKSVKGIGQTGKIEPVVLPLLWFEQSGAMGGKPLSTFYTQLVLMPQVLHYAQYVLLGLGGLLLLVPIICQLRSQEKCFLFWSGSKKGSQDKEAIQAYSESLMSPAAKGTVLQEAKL
Numbers without * were called inactive; i = inactive; ? = inconclusive; . = no result given. Sampled rows, rich in hits. Any-hit rate of the full collection: about 1.6%.

SMILES	TAG inh	Vif imaging	Bfl-1 A1 inh	SR-BI uptake up	SR-BI HDL uptake
O=C(CC1C[C@H](C(=O)N2CCOCC2)[C@@]2(CCC3CCCC3)c3[nH]c4ccccc4c3CCN2C1=O)NCc1cccc(C(F)(F)F)c1 (some centres not stated)	43.0	.	.	107.4*	-107.3
C=CCNc1nc(NCc2ccc(N(C)C)cc2)c2sc(-c3ccccc3)cc2n1	42.1	-9.2	.	.	.
O=[N+]([O-])c1cccc(-c2csc(N/N=C/c3cccc(O)c3)n2)c1	16.6	-16.7	-0.4	-101.4	101.3*
COc1cc(/C=C(/C#N)c2nc3ccccc3[nH]2)ccc1OCC(=O)Nc1ccccc1C	.	.	7.2*	-52.5	52.5
COc1cc(/C=N/NC(=O)c2cccnc2)ccc1OCC(=O)Nc1c(C)cc(C)cc1C	.	-6.5	1.0	-71.0	71.0*
CC(C)C(=O)NC(c1ccco1)c1ccc2cccnc2c1O (configuration not stated)	71.6*	9.9	-0.8	19.2	-19.2
COc1ccc(OC)c(S(=O)(=O)N2CCCC(C(=O)N3CCCCCC3)C2)c1 (configuration not stated)	-14.2	4.1	-0.8	4.8	-4.8
Cc1cccc(N2CCN(C(=O)C3CCN(c4ncnc5c4nc4n5CCCCC4)CC3)CC2C)c1 (configuration not stated)	.	-6.8	0.0	-71.1	71.1*
Cn1nnnc1Sc1ncnc2scc(-c3ccc(Cl)cc3)c12	48.6	148.9*	1.9	-8.1	8.1
COc1cccc(N2CCN(S(=O)(=O)c3cc4c(cc3C)N(C)CCO4)CC2)c1	-5.7	76.2*	-0.3	-17.9	17.9
C[C@H](CO)N1C[C@H](C)[C@H](CN(C)S(=O)(=O)c2cn(C)cn2)Oc2ccc(NC(=O)Nc3ccc(C(F)(F)F)cc3)cc2CC1=O	9.7	5.3	1.5	1.6	-1.6
CCOC(=O)N1CCC(Nc2cc(C)nc3c(-c4ccccc4OC)c(C)nn23)CC1	7.7	-4.8	0.7	-9.2	9.2
COc1cc(/C=N/Nc2ccccc2[N+](=O)[O-])cc(OC)c1O	8.9	-15.0	-0.1	-78.5	78.5*
CCOc1ccc(C(=O)Nc2cccc(-c3ccc(N4CCOCC4)nn3)c2)cc1OCC	12.0	-18.2	0.6	-89.9	89.9*
CCOc1ccccc1C(=O)NC(C(=O)N(C)c1c(N)n(Cc2ccccc2)c(=O)[nH]c1=O)C(C)C (configuration not stated)	-26.9	8.0	.	-26.4	26.4
CCOC(=O)CNC(=O)c1ccc2[nH]c3c(c2c1)CCCC3	.	71.9*	-0.1	-23.8	23.8
Cc1nnc(-c2ccc(N3CCOCC3)c([N+](=O)[O-])c2)o1	0.4	0.8	0.0	-20.3	20.3
O=C(O)CCC(NC(=O)OCc1ccccc1)C(=O)O (configuration not stated)	-4.6	-0.7	0.5	3.5	-3.5
Nc1nn(-c2ccccc2)c(N)c1N=Nc1cccc(F)c1	53.6*	0.2	-0.6	.	.
COc1ccccc1-c1cc(C(F)(F)F)nc(S(C)(=O)=O)n1	-7.2	16.7	-0.5	33.2	-33.2
OCCN1CCN(c2nc(-c3ccccc3)nc3c2oc2ccccc23)CC1	.	65.6*	?	-14.7	14.7
O=C(N/N=C/c1cc([N+](=O)[O-])ccc1O)c1cc(-c2ccccc2)nc2ccccc12	.	16.3	1.2	-128.6	128.6*
COc1ccc(OCc2nnc(SCC(=O)N(C)Cc3ccccc3)n2N)cc1	2.2	-7.8	-0.1	-8.6	8.6
O=C(COc1ccc(/C=N/NC(=O)c2cc3ccccc3o2)cc1Cl)Nc1ccccc1	.	2.2	64.4*	-74.5	74.5*
COc1ccc(-n2nc(C(=O)NCc3ccco3)c3c4ccccc4n(C)c3c2=O)cc1	.	15.5	2.6	-18.3	18.3
SMILES	TAG inh	Vif imaging	Bfl-1 A1 inh	SR-BI uptake up	SR-BI HDL uptake
O=C(Nc1ccncc1)c1cc(-c2ccccc2)nc2ccccc12	25.0	.	.	.	.
C#CCOCCOCCOCCNc1nc(N2CCN(C(=O)CCCCCCCCCCNC(=O)[C@H](CCCCN)n3cc(C)nn3)CC2)nc(N2CCN(C(=O)CCCCCCCCCCNC(=O)[C@@H]([C@H](C)CC)n3cc(CCCCCN)nn3)CC2)n1	74.6*	i	1.6	-31.0	31.0
O=C(O)C(CCC(C(=O)O)c1ccccc1)c1ccccc1 (configuration not stated)	6.3	-7.6	.	-18.3	18.3
CC12CCC(=O)C=C1CCC1C2C(O)CC2(C)C1CCC2(O)C(=O)CO (configuration not stated)	23.2	50.1*	0.6	-4.6	4.6
Cc1ccc2nc(-c3ccc(NC(=S)NC(=O)C(C)C)cc3)sc2c1	.	-4.9	0.0	-30.5	30.5
CCOc1ccccc1/C=N/NC(=O)c1cccc(S(=O)(=O)N2CCOCC2)c1	-28.5	1.1	-0.4	-82.1	82.1*
CCOc1ccccc1CNC(=O)c1nn(C)c2c1CS(=O)(=O)c1ccccc1-2	.	-4.4	0.5	-88.2	88.2*
CSCCC(NC(=O)c1ccc(Cl)cc1Cl)C(=O)N1CCN(C(=O)c2ccccc2)CC1 (configuration not stated)	0.5	2.9	.	-77.8	77.8*
O=C(COC(=O)/C=C/c1ccco1)NCCN1C(=O)CSC1=O	4.8	-0.8	.	22.4	-22.4
O=C(/C=C/c1ccc(OC(F)F)cc1)Nc1cccc(S(=O)(=O)N2CCOCC2)c1	-17.6	-8.2	1.1	-79.8	79.8*
O=C(O)COc1ccccc1/C=C1\C(=O)Nc2ccc(Br)cc21	.	-2.0	5.3*	-1.2	1.2
CN(NC(=O)c1ccc(Cl)cc1)c1nc(-c2ccccc2)nnc1C(F)(F)F	1.7	-17.3	-1.5	28.8	-28.8
COc1cccc(OC)c1C(=O)Nc1cc(C)nn1-c1nc2ccccc2[nH]1	33.0	-3.4	-1.2	-40.7	40.7
O=C(N/N=C/c1cccc([N+](=O)[O-])c1)c1cc(-c2ccccc2)nc2ccccc12	-10.9	-4.8	-2.1	-80.2	80.2*
O=[N+]([O-])c1ccc(O)c(/C=N/NC(=S)Nc2ccc(Cl)cc2Cl)c1	13.8	-5.0	-1.9	-104.6	104.7*
CCOC(CNC(=O)c1cc2c(=O)n(CC)c3ccccc3c2s1)OCC	.	.	0.5	-82.0	82.0*
Oc1ccc(-c2nc(-c3ccc(F)cc3)c(-c3ccncc3)[nH]2)cc1	26.2	?	.	-73.9	73.9*
O=C(CCNC(=O)c1ccco1)Nc1ccc(OC(F)(F)F)cc1	.	110.5*	0.5	.	.
CCOc1cc(C(=O)Nc2cccc(C(C)=O)c2)ccc1OCC(=O)N1CCCCC1	8.2	-3.9	-1.2	-74.4	74.4*
CCOC(=O)c1cc(-c2ccccc2)sc1NC(=S)Nc1cc(C)ccn1	29.8	169.1*	-1.3	14.8	-14.8
Cc1cc(C)nc(N/N=C/c2cn[nH]c2-c2ccc(F)cc2)n1	0.1	-8.0	0.3	-23.7	23.7
O=c1c2ccccc2nc2c3ccccc3c(NCCN3CCOCC3)nn12	.	.	-0.2	.	.
CCCCOc1ccc(C(=O)NCC(=O)N(C)CC(=O)Nc2ccc(N3CCOCC3)cc2)cc1	-9.7	-3.0	0.4	-82.4	82.4*
CCOc1ccc(NC(=S)NC(=O)/C=C/c2ccc(OC)c(OC)c2)c([N+](=O)[O-])c1	11.2	?	?	-41.0	41.0
